Screens (PubChem BioAssay)
Diaph inh CS: counter-screen for diaphorase-based assays: diaphorase inhibitors and chemical oxidizers | diaphorase resazurin-to-resorufin fluorescence, NADH, 16 min; bacterial (C. kluyveri) enzyme, not human | inhibition, % at 20 µM | 190,000 compounds, 0.69% hits;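 active means primary screen inhibition at 20 µM above a set limit, cut at about 50% in these data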
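Assay system: diaphorase enzyme from Clostridium kluyveri. Quantity: enzyme working solution with 0.14 U/mL diaphorase. Schedule: reaction incubation of 16 min at room temperature. Technique: resorufin fluorescence, excitation 544 nm, emission 590 nm. Controls: No-NADH positive control and DMSO neutral control.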
G6PDH CS: counter-screen for G6PDH assay hits: L. mesenteroides G6PDH inhibition | Purified L. mesenteroides G6PDH, diaphorase/resazurin coupled fluorescence, 45 min | inhibition, % at 5 µM | 200,000 compounds, 0.12% hits
Diaphorase act: activates diaphorase or chemically reduces, flagging diaphorase assay artifacts; activation factor at 20 µM; 190,000 compounds, 0.005% hits; Diaphorase/resazurin coupled assay, resorufin fluorescence, 16 min; active compounds read high; 1 = vehicle wells, 0 = NADH-free wells;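 active means diaphorase activity raised at least twofold by the compound at 20 µM; inactive means activation factor below 2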
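test system = bacterial diaphorase enzyme (C. kluyveri) | quantity = enzyme 0.07 U/mL final | reagent = NADH substrate 0.114 mM plus resazurin dye 0.1 mM, final | incubation = 16 min enzyme reaction, ambient temperature | buffer or medium = HEPES pH 7.4 buffer with MgCl2 and Tween 20 | signal = fluorescence of resorufin, 544 nm excitation, 590 nm emission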
Lmaj promast: inhibitors of Leishmania major promastigote growth | Leishmania major promastigotes, resazurin fluorescence viability | inhibition, % at 10 µM | 200,000 compounds, 9% hits | AID 1063;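 further: promastigotes grown with compound for 44 hours at 28 °C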
WT yeast gro inh: growth inhibition of WT yeast, mitochondrial fusion screen; 190,000 compounds, 2.1% hits; inhibition, % at 10 µM; AID 1362; mitochondrial fusion phenotypic screen, WT strain; in the data active means inhibition above about 58%; tested in S. cerevisiae
Numbers stand for hits; - = inactive; . = no result given. Compounds with a hit are over-represented: about 11% of the library has one in this group of screens. Unless noted, no stated cut-off is given here; in the data, active means inhibition above about 50%; inactive means the rest.

SMILES | Diaph inh CS | G6PDH CS | Diaphorase act | Lmaj promast | WT yeast gro inh
CCn1cc(CNC(=O)c2cccc([N+](=O)[O-])c2)c(C)n1 | - | - | - | - | -
COCCNC(=O)C(c1ccc(Cl)cc1)N(CCOC)C(=O)CCC(=O)Nc1nccs1 (configuration not stated) | - | - | - | - | -
O=C(N/N=C/c1ccccn1)c1ccc(NC(=O)c2cccc([N+](=O)[O-])c2)cc1 | - | - | - | - | -
COc1ccc2cc(C(=O)C3CCCN(Cc4cccc(C)n4)C3)ccc2c1 (configuration not stated) | - | - | - | 86 | -
CN1/C(=C\C(=O)c2ccco2)C(C)(C)c2ccccc21 | - | - | - | 83 | -
Cc1nc2ccccn2c1C(=O)Nc1ccc(Cl)cc1 | - | - | - | - | -
O=C(CCSc1ccccc1)Nc1nccs1 | - | - | - | - | -
COc1cc(NC(=O)c2ccc(C(C)(C)C)cc2)c(OC)cc1NC(=O)CN1CCCCC1 | - | - | - | - | 70
Cc1noc(C)c1CSc1nc2sc(C)c(C)c2c(=O)n1C1CCCC1 | - | - | - | - | -
COc1ccc(OC)c(-n2nnnc2SCC(=O)Nc2ccccc2N2CCOCC2)c1 | - | - | - | - | -
O=C(c1ccc(Cl)cc1)N1CCN(c2ccnc3cc(Cl)ccc23)CC1 | - | - | - | 66.2 | -
CCOC(=O)c1c(C)[nH]c(C(=O)N/N=C\c2ccccc2O)c1C | - | - | - | 99.9 | -
COc1ccc(-c2[nH]c(-c3ccc4c(c3)OCO4)nc2-c2ccccc2)cc1 | - | - | - | 64.8 | 71.0
O=C(CCSc1ccccc1)Nc1ncccn1 | - | - | - | - | -
CC(NC(=S)NCCc1ccccc1)C(c1cccs1)N1CCN(C)CC1 (configuration not stated) | - | - | - | - | -
Cc1cc(C)n(-c2nc3ccccc3nc2N2CCN(S(=O)(=O)c3ccc(F)c(C)c3)CC2)n1 | - | - | - | - | -
COc1cc(CN2CCN(c3ccc(C)cc3)CC2)cc([N+](=O)[O-])c1O | - | - | - | 86 | -
Cc1cccc(Oc2ccc(S(=O)(=O)N3CCCCC3)cc2N)c1 | - | - | - | 80 | -
CCN(CC)CC(=O)Nc1c(C)cccc1C | - | - | - | - | -
COc1cc2cc(CN(CCc3cccc(C)c3)C(=S)NCCCN(C)C)c(=O)[nH]c2cc1OC | - | - | - | 52 | -
Brc1ccc(-c2cn3nc4c(nc3n2)CCCC4)cc1 | - | - | - | - | -
Cc1cccc(NC(=O)c2ccc(NCCc3ccccc3)c([N+](=O)[O-])c2)c1 | - | - | - | - | -
Cn1c(O)c(/C=N/Nc2ccccc2)c(=O)n(C)c1=O | - | - | - | 86.4 | 66.7
Cc1cccc(C)c1NC(=O)C(NC(=O)CN1C(=O)c2ccccc2C1=O)c1ccccc1 (configuration not stated) | - | - | - | - | -
O=C(NCc1ccccc1)c1ccc(-c2ccc(F)cc2)o1 | - | - | - | - | -
SMILES | Diaph inh CS | G6PDH CS | Diaphorase act | Lmaj promast | WT yeast gro inh
COc1ccc(N2CCN(C(=O)CCn3nnc4ccccc43)CC2)cc1 | - | - | - | 89 | -
Cc1ccc(Cl)cc1N1CCN(Cc2nnnn2C2CCCCC2)CC1 | - | - | - | - | 73.5
CCOC(=O)c1c(CN2CCN(C)CC2)n(C)c2cc(Br)c(OC)cc12 | - | - | - | 100.3 | -
COc1cccc(OCC(O)CN2CCC(CN3C(=O)c4cccc5cccc(c45)C3=O)CC2)c1 (configuration not stated) | - | - | - | 87.4 | -
Cc1cccc(S(=O)(=O)c2c(N)n(Cc3ccco3)c3nc4ccccc4nc23)c1 | - | - | - | 77.7 | -
CCn1c(SCC(=O)NNC(=O)c2ccco2)nnc1-c1ccco1 | - | - | - | - | -
O=C(CN1CCN(C(c2ccccc2)c2ccccc2)CC1)NC(=O)NCc1ccco1 | - | - | - | - | -
CCN(CC)c1ccc(C(=O)O)cc1 | - | - | - | - | -
CC(C)C(O)(C#CCN1CCCCCC1)c1ccccc1 (configuration not stated) | - | - | - | 83 | -
COc1ccc(-c2cc3ccccc3n2CC(O)CN2CCC(C)CC2)cc1 (configuration not stated) | - | - | - | 87 | -
C/C(CC(=O)Nc1ccc(Cl)c(Cl)c1)=N\NC(N)=S | - | - | - | 62.3 | -
CCOC(=O)COc1cc(-n2c(=S)[nH]c3cc(OC)c(OC)cc3c2=O)c(Cl)cc1Cl | - | - | - | - | -
C=C(C)c1cccc(C(C)(C)NC(=O)NC(c2ccccc2)c2ccc(OC)cc2)c1 (configuration not stated) | - | - | - | 98 | -
FC(F)(F)c1cnc(Sc2ncn[nH]2)c(Cl)c1 | - | - | - | - | -
CSc1ccc(C(=O)C2CCCN(Cc3cccn3-c3cccnc3)C2)cc1 (configuration not stated) | - | - | - | 85 | -
CCOc1cc(NC(=O)c2ccccn2)c(OCC)cc1NC(=O)c1ccccc1 | . | - | . | - | -
Cc1ccc(C)c(OCCCCn2ccnc2)c1 | - | - | - | 99 | -
CCCCNC(=O)CSc1nc2ccccc2c(=O)n1C1CCCC1 | - | - | - | 95 | -
Cc1ccc(-n2c(=S)[nH]c3sc4c(c3c2=O)CCc2ccccc2-4)cc1 | - | - | - | - | -
CCN1CCN(C(c2cccs2)C(C)NS(=O)(=O)c2ccc(C)cc2)CC1 (configuration not stated) | - | - | - | - | -
Cc1cccc(OC(=O)Cn2c(C(F)(F)F)nc3ccccc32)c1 | - | - | - | - | -
O=C(CCCSc1ccccc1)Nc1nc(-c2ccccn2)cs1 | - | - | - | 100 | 69
CCCCN(C)C1=Nc2cccc3cccc1c23 | - | - | - | 56.9 | -
N#C/C(=C\c1ccc(O)c([N+](=O)[O-])c1)C(=O)NCc1ccccc1 | - | - | - | - | -
Cc1ccccc1OCCCCCNCCO | - | - | - | 62 | -
SMILES | Diaph inh CS | G6PDH CS | Diaphorase act | Lmaj promast | WT yeast gro inh
O=C(CNc1cccc([N+](=O)[O-])c1)N/N=C/c1ccc([N+](=O)[O-])o1 | - | - | - | 100 | -
O=C(c1ccc(Cl)cc1)N1C2C=CC(C2)C1(C(F)(F)F)C(F)(F)F (configuration not stated) | - | - | - | 64 | -
O=C(/C=N/O)NCc1ccncc1 | - | - | - | - | -
CC(C)(C)c1ccc(OCC(=O)NCc2ccco2)cc1 | - | - | - | 71 | -
CN(C)c1ccc(/C=C/c2ccc3ccccc3[n+]2C)cc1 | - | - | - | 100.4 | -
Cn1cccc1C(C#N)c1ncc(C(F)(F)F)cc1Cl (configuration not stated) | - | - | - | - | -
O=C(COC(=O)c1cc[n+]([O-])cc1)Nc1ccc([N+](=O)[O-])cc1 | - | - | - | - | -
